Measurements gathered from unrelated publications.
Each line is one published result; the experiments were not run side by side.
Target: Insulin receptor-related protein (INSRR, Homo sapiens, UniProt P14616)

| SMILES | assay | conditions | remaining binding [%] |
| --- | --- | --- | --- |
| c1cncc(-c2cccc(Nc3nccc(NC4CCCCC4)n3)c2)c1 | binding, competition with immobilised ligand | 10 µM | 74 |
| O=C(c1ccc(Nc2ncc(Cl)c(-c3cc4ccccc4s3)n2)cc1)N1CCC(N2CCCC2)CC1 | binding, competition with immobilised ligand | 1 µM | 25 |
| COc1ncc2cc3ccccc3nc2c1C#N | cell-free assay, competition with immobilised ligand | 5 µM | 100 |
| C[C@@]1(Cc2ccc(C#N)cc2)C(=O)N(c2cc(Cl)cc(Cl)c2)c2ncc(C(=O)NC3(c4nc(C5CCC5)no4)CC3)n21 | cell-free assay, competition with immobilised ligand | 1 µM | 100 |
| CN(C)c1nccc(-c2cnc3ncccn23)n1 | binding | 1 µM | 82 |
| C[C@@H]1CN(c2cc(-c3nn(C)c4ccc(OC5(C)CC5)cc34)ncn2)C[C@H](C)O1 | cell-free assay, competition with immobilised ligand | 1 µM | 91 |
| N[C@H]1CCN(c2nccc(-c3cnn4ncccc34)n2)C1 | binding | 1 µM | 97 |
| O=C(c1ccc(Nc2ncc(Cl)c(-c3ccc(Cl)s3)n2)cc1)N1CCC(N2CCCC2)CC1 | binding, competition with immobilised ligand | 1 µM | 23 |
| CN(CCCC(F)(F)F)c1nccc(-c2cnn3ncccc23)n1 | binding | 1 µM | 100 |
| CNC(=O)Nc1ccc2c(c1)CC[C@@]21OC(=O)N(CC(=O)N(Cc2ccc(F)cc2)[C@@H](C)C(F)(F)F)C1=O | cell-free assay, competition with immobilised ligand | 1 µM | 96 |
| O=C(NCC1CCOCC1)c1n[nH]cc1NC(=O)c1c(F)cccc1F | binding, competition with immobilised ligand | 1 µM | 88 |
| C=CC(=O)N1CCC(C(=O)NCC(=O)N2CCN(c3nc(-c4cnc(N)nc4C(F)F)nc(N4CCOCC4)n3)CC2)CC1 | binding, competition with immobilised ligand | 1 µM | 96 |
| COc1cnc(Nc2cccc(S(N)(=O)=O)c2)nc1N1CCN(c2ccccc2)CC1 | binding, competition with immobilised ligand | 1 µM | 100 |
| O=C(c1ccc(Nc2nccc(-c3cc4ccccc4s3)n2)cc1)N1CCC(N2CCCC2)CC1 | binding, competition with immobilised ligand | 1 µM | 99 |
| CN(C)C(=O)Cn1cc(-c2nc(C3(c4ccc(-c5cnc(N)nc5)cc4)CC3)no2)cn1 | cell-free assay, competition with immobilised ligand | 1 µM | 100 |
| CN(C)c1nccc(-c2cnn3ncccc23)n1 | binding | 1 µM | 92 |
| O=C1CCc2cc(Nc3cc(OC4CCOCC4)c([N+](=O)[O-])cc3Cl)ccc2N1 | cell-free assay, competition with immobilised ligand | 1 µM | 100 |
| Nc1ncc2c(n1)-c1c([nH]c3ccc(C#CC4CC4)cc13)CCCC2 | binding, competition with immobilised ligand | 1 µM | 98 |
| CN(C)c1ncc(F)c(-c2cnn3ncccc23)n1 | binding | 1 µM | 100 |
| CNCc1ccccc1-c1csc([C@@H](C)Nc2nc(C)nc3cc(OC)c(OC)cc23)c1 | cell-free assay, competition with immobilised ligand | 1 µM | 95 |
| CN(c1nccc(-c2cnn3ncccc23)n1)C1CC1 | binding | 1 µM | 100 |
| Cc1nc(C2CCN(C(=O)c3ccc(OC(F)(F)F)cc3N)CC2)c2ncc(N3CCN(C)CC3)cc2n1 | cell-free assay, competition with immobilised ligand | 1 µM | 100 |
